What was measured:
[1] = molecular target: T1, Substance-P receptor (Homo sapiens, UniProt P25103); assay: Displacement of [125I]substance P human recombinant NK1 receptor expressed in CHO cells in absence of human serum albumin; type: cell-based
Summary of the method: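 Competitive radioligand binding with [125I]substance P on CHO cells stably expressing recombinant hNK1 receptor; IC50 determined without and with 50% human serum.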

[2] = molecular target: T1, Substance-P receptor; assay: Antagonist activity at human NK1 receptor expressed in CHO cells assessed as inhibition of substance P-induced IP1 formation at 100 nM; type: functional, cell-based; design: scale not given: the % may be the effect or the level left
Summary of the method: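 CHO cells stably expressing recombinant human NK1 receptor; substance-P-evoked IP-1 formation measured with antagonist present at 100 nM; value given as % of substance P response remaining.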

[3] = tested on: Gerbillinae; assay: Toxicity in iv dosed gerbils brain assessed as inhibition of GR-73632-induced foot tapping after 24 hrs; type: organism-based; settings: in vivo
[4] = tested on: Gerbillinae; assay: Toxicity in iv dosed gerbils brain assessed as inhibition of GR-73632-induced foot tapping after 1 hr; type: organism-based; settings: in vivo
[5] = tested on: Rhesus monkey; assay: Ex vivo NK1 receptor occupancy in rhesus monkey brain at plasma level of 390 ng/ml; type: functional, Macaca mulatta
[6] = species on record: Macaca mulatta; assay: Ex vivo NK1 receptor occupancy in rhesus brain at plasma level of 31 ng/ml
[7] = molecular target: Cytochrome P450 2D6 (Homo sapiens, UniProt P10635); assay: Inhibition of human CYP2D6; type: ADME
[8] = Volume of distribution at steady state in rat at 1 mg/kg, iv and 2 mg/kg, po; type: ADME, organism-based; settings: in vivo, read-out: Vdss
Summary of the method: (§1)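 Rats dosed at 1 mg/kg iv and 2 mg/kg po; plasma pharmacokinetics (clearance, Vdss, half-life, oral bioavailability) derived.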

[9] = molecular target: T2, Cytochrome P450 1A2 (Homo sapiens, UniProt P05177); assay: Inhibition of human CYP1A2; type: ADME
T2 sequence (P05177 whole entry): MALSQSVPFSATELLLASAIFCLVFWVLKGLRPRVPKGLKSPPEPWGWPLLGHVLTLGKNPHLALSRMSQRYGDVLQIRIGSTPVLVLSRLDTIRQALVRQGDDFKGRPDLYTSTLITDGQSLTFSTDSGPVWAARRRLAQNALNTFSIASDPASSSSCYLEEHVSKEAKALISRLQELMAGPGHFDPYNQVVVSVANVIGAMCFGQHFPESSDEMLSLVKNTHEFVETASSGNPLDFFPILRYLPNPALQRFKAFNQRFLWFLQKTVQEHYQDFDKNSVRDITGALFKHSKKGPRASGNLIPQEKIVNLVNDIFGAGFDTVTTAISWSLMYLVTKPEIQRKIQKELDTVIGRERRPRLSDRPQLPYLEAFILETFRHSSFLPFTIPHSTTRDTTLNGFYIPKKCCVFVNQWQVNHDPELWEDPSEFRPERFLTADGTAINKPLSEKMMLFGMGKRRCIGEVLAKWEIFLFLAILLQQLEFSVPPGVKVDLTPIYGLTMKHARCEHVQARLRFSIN

[10] = tested on: Gerbillinae; assay: Toxicity in iv dosed gerbils plasma assessed as inhibition of GR-73632-induced foot tapping after 1 hr; type: organism-based
[11] = Plasma clearance in dog at 0.5 mg/kg, iv and 1 mg/kg, po; type: ADME, organism-based, Canis lupus familiaris
Summary of the method: (§2)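 Dogs and monkeys dosed at 0.5 mg/kg iv and 1 mg/kg po; plasma sampled to derive clearance, Vdss, half-life, oral bioavailability and dose-normalised oral AUC(0-∞).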

[12] = tested on: Gerbillinae; assay: in iv dosed gerbils plasma assessed as inhibition of GR-73632-induced foot tapping after 24 hrs
[13] = molecular target: Cytochrome P450 2C9 (Homo sapiens, UniProt P11712); assay: Inhibition of human CYP2C9; type: ADME
[14] = Plasma clearance in rat at 1 mg/kg, iv and 2 mg/kg, po; type: ADME, organism-based; summary of the method: as §1
[15] = Bioavailability in dog at 0.5 mg/kg, iv and 1 mg/kg, po; type: ADME, organism-based, Canis lupus familiaris; settings: in vivo; summary of the method: as §2
[16] = molecular target: T3, Substance-K receptor (Homo sapiens, UniProt P21452); assay: Binding affinity to human NK2 receptor
T3 sequence (P21452 whole entry): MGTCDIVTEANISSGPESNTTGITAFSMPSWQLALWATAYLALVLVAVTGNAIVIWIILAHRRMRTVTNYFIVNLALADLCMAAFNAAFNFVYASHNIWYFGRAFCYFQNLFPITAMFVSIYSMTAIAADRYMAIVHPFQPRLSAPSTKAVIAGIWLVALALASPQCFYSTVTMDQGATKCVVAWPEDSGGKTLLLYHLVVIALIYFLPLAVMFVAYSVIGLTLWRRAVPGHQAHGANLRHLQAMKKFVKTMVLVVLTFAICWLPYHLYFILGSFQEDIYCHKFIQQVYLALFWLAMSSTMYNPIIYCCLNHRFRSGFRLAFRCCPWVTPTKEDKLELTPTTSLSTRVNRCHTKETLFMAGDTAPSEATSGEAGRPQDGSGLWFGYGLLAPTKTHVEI

[17] = Half life in rat at 1 mg/kg, iv and 2 mg/kg, po; type: ADME, organism-based; settings: in vivo; summary of the method: as §1
[18] = molecular target: Cytochrome P450 2C19 (Homo sapiens, UniProt P33261); assay: Inhibition of human CYP2C19; type: ADME
[19] = Half life in monkey at 0.5 mg/kg, iv and 1 mg/kg, po; type: ADME, organism-based, Macaca mulatta; settings: rhesus monkey, in vivo; summary of the method: as §2
[20] = Plasma clearance in monkey at 0.5 mg/kg, iv and 1 mg/kg, po; type: ADME, organism-based, Macaca mulatta; settings: rhesus monkey; summary of the method: as §2
[21] = Bioavailability in rat at 1 mg/kg, iv and 2 mg/kg; type: ADME, organism-based; settings: in vivo; summary of the method: as §1
[22] = tested on: Rhesus monkey; assay: Ex vivo NK1 receptor occupancy in rhesus monkey brain at plasma level of 37 ng/ml; type: functional, Macaca mulatta
Summary of the method: (§3)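 Rhesus PET with [18F]SPARQ: striatal binding compared before and during steady-state plasma drug level, achieved by iv bolus plus matched constant iv infusion continued through imaging; occupancy vs plasma concentration fit to three-parameter Hill equation.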

[23] = Volume of distribution at steady state in monkey at 0.5 mg/kg, iv and 1 mg/kg, po; type: ADME, organism-based, Macaca mulatta; settings: rhesus monkey, in vivo, read-out: Vdss; summary of the method: as §2
[24] = molecular target: T4, Neuromedin-K receptor (Homo sapiens, UniProt P29371); assay: Binding affinity to human NK3 receptor
T4 sequence (P29371 whole entry): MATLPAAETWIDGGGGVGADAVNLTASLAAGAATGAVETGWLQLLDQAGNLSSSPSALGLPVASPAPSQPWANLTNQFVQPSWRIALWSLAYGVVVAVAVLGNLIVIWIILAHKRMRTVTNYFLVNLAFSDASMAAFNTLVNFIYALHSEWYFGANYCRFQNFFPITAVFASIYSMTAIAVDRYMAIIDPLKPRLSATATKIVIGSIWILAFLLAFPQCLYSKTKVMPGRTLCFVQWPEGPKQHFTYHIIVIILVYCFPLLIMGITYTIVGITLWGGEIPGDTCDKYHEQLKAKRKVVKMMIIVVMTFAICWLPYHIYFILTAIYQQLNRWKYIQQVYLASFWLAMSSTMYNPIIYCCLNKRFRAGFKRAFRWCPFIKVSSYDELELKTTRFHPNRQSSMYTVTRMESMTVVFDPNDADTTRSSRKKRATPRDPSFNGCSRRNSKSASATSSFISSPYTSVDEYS

[25] = Half life in dog at 0.5 mg/kg, iv and 1 mg/kg, po; type: ADME, organism-based, Canis lupus familiaris; settings: in vivo; summary of the method: as §2
[26] = tested on: Rhesus monkey; assay: Ex vivo NK1 receptor occupancy in rhesus monkey brain at plasma level of 5 ng/ml; type: functional, Macaca mulatta; summary of the method: as §3
[27] = Volume of distribution at steady state in dog at 0.5 mg/kg, iv and 1 mg/kg, po; type: ADME, organism-based, Canis lupus familiaris; settings: in vivo, read-out: Vdss; summary of the method: as §2
[28] = molecular target: Cytochrome P450 3A4 (Homo sapiens, UniProt P08684); assay: Inhibition of human CYP3A4; type: ADME
[29] = Bioavailability in monkey at 0.5 mg/kg, iv and 1 mg/kg, po; type: ADME, organism-based, Macaca mulatta; settings: rhesus monkey, in vivo; summary of the method: as §2
[30] = molecular target: T5, Cytochrome P450 2C8 (Homo sapiens, UniProt P10632); assay: Inhibition of human CYP2C8; type: ADME
T5 sequence (P10632 whole entry): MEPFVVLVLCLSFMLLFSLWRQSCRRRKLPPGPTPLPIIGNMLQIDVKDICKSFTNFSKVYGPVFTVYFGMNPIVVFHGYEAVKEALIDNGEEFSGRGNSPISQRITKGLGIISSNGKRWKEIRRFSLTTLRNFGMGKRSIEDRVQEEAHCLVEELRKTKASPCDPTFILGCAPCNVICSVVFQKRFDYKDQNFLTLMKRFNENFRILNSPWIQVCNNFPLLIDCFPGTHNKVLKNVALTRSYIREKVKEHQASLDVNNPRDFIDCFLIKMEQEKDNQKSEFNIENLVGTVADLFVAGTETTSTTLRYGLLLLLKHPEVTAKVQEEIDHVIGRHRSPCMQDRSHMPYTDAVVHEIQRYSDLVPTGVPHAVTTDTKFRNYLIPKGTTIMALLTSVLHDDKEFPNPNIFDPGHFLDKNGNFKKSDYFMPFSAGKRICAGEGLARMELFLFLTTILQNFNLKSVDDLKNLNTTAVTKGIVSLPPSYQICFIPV

T1 sequence (P25103 whole entry): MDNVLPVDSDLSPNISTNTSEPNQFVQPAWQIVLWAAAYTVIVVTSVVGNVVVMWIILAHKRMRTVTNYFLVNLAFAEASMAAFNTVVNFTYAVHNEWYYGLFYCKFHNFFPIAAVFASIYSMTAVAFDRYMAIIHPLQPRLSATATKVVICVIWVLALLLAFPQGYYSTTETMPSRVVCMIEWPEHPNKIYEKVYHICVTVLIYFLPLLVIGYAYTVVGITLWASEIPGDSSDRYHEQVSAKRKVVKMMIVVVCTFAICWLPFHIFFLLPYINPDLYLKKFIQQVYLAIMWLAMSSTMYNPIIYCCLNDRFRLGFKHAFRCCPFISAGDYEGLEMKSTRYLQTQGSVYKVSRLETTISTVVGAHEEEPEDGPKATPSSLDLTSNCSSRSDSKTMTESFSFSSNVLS
Cytochrome P450 2C19, sequence (P33261 whole entry): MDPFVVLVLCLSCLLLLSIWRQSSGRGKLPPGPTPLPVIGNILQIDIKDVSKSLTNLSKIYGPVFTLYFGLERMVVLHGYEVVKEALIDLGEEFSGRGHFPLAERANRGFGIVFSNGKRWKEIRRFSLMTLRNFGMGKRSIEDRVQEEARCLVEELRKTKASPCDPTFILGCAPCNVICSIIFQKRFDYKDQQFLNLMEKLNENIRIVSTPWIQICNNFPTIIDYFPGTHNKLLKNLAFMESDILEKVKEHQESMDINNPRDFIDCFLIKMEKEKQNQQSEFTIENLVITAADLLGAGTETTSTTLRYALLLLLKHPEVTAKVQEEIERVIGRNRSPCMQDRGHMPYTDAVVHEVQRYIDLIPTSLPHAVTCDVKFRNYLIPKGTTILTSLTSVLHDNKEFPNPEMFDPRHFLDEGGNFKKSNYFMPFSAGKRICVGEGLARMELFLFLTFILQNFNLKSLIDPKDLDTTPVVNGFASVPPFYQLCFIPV
Cytochrome P450 2D6, sequence (P10635 whole entry): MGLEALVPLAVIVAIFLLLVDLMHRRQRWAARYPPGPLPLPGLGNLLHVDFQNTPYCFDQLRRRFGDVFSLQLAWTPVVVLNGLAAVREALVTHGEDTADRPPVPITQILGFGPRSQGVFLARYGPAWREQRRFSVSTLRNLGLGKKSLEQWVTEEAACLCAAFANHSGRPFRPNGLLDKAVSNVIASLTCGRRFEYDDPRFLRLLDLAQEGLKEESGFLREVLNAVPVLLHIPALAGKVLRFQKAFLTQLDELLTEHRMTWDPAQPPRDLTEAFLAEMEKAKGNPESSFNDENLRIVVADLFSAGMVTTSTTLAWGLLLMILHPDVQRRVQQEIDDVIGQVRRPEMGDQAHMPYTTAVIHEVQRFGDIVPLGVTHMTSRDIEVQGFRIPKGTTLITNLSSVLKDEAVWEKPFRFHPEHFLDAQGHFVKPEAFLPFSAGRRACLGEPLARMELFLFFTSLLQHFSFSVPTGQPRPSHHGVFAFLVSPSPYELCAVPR
Cytochrome P450 3A4, sequence (P08684 whole entry): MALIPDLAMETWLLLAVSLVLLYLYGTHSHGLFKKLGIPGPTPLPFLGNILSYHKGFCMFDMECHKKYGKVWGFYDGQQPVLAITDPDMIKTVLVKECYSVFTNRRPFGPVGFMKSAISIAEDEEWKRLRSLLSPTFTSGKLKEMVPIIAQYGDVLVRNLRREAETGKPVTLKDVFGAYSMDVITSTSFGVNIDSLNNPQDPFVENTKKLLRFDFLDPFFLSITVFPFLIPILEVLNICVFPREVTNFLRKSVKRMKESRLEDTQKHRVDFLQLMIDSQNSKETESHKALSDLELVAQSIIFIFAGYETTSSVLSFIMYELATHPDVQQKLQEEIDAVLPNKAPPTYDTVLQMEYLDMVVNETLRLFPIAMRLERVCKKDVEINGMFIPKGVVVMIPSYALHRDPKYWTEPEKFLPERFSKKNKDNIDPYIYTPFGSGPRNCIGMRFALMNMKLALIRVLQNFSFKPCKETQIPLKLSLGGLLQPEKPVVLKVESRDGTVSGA
Cytochrome P450 2C9, sequence (P11712 whole entry): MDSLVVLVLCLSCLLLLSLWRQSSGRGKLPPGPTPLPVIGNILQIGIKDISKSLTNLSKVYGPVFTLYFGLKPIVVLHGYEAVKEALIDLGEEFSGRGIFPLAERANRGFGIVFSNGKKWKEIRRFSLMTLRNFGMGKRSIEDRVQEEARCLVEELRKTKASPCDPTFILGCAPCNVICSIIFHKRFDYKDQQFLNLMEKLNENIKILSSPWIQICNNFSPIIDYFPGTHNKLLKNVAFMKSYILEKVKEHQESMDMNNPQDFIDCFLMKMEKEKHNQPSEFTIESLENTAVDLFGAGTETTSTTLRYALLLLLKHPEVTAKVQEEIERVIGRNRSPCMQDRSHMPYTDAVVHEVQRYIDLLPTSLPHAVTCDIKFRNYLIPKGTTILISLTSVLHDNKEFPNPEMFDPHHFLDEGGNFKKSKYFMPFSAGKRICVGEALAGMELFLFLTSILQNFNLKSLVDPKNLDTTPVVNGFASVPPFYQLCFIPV

SMILES: C[C@@H](O[C@H]1CC[C@@H]2CN(c3cnccn3)C[C@H]2[C@@H]1c1ccc(F)cc1)c1cc(C(F)(F)F)cc(C(F)(F)F)c1
- IC50 [1]: 0.525 nM
- Activity [2]: 79%

SMILES: CC1=C(N2C[C@H]3CC[C@H](O[C@H](C)c4cc(C(F)(F)F)cc(C(F)(F)F)c4)[C@@H](c4ccc(F)cc4)[C@@H]3C2)CCC1=O
- ID50 [3]: 0.2 mg/kg
- IC50 [1]: 0.1 nM
- Activity [2]: 9%
- ID50 [4]: 0.13 mg/kg

SMILES: C[C@@H](O[C@H]1CC[C@@H]2CNC[C@H]2[C@@H]1c1ccc(F)cc1)c1cc(C(F)(F)F)cc(C(F)(F)F)c1
- IC50 [1]: 0.15 nM
- Activity [2]: 44%

SMILES: C[C@@H](O[C@H]1CN(C2=CC(=O)CC2)C[C@@H]1c1ccc(F)cc1)c1cc(C(F)(F)F)cc(C(F)(F)F)c1
- Activity [5]: >=90%
- Activity [6]: 50%

SMILES: C[C@@H](O[C@H]1CC[C@@H]2CN(C)C[C@H]2[C@@H]1c1ccc(F)cc1)c1cc(C(F)(F)F)cc(C(F)(F)F)c1
- IC50 [1]: 0.255 nM
- Activity [2]: 54%

SMILES: CC(=O)N1C[C@H]2CC[C@H](O[C@H](C)c3cc(C(F)(F)F)cc(C(F)(F)F)c3)[C@@H](c3ccc(F)cc3)[C@@H]2C1
- IC50 [1]: 0.11 nM
- Activity [2]: 40%

SMILES: CNC(=O)N1C[C@H]2CC[C@H](O[C@H](C)c3cc(C(F)(F)F)cc(C(F)(F)F)c3)[C@@H](c3ccc(F)cc3)[C@@H]2C1
- IC50 [1]: 0.09 nM
- Activity [2]: 58%

SMILES: C[C@@H](O[C@H]1CC[C@@H]2CN(C3=CC(=O)CCC3)C[C@H]2[C@@H]1c1ccc(F)cc1)c1cc(C(F)(F)F)cc(C(F)(F)F)c1
- ID50 [3]: 0.3 mg/kg
- IC50 [1]: 0.13 nM
- Activity [2]: 4%
- ID50 [4]: 0.18 mg/kg

SMILES: C[C@@H](O[C@H]1CC[C@@H]2CN(C3=CC(=O)CC3)C[C@H]2[C@@H]1c1ccc(F)cc1)c1cc(C(F)(F)F)cc(C(F)(F)F)c1 [SERLOPITANT]
- ID50 [3]: 0.46 mg/kg
- IC50 [7]: 35000 nM
- Vd [8]: 1.5 L/kg
- IC50 [9]: > 100000 nM
- IC50 [10]: 6.5 nM
- clearance [11]: 0.7 mL/min/kg
- IC50 [12]: 6 nM
- IC50 [13]: 30000 nM
- clearance [14]: 0.7 mL/min/kg
- bioavailability [15]: 71%
- Ki [16]: 2400 nM
- IC50 [1]: 0.06 nM
- half-life [17]: 24 h
- IC50 [18]: 29000 nM
- half-life [19]: 24 h
- clearance [20]: 1 mL/min/kg
- Activity [2]: 5%
- bioavailability [21]: 40%
- Activity [22]: 90%
- Vd [23]: 2 L/kg
- Ki [24]: 2400 nM
- half-life [25]: 31 h
- Activity [26]: 50%
- ID50 [4]: 0.08 mg/kg
- Vd [27]: 2 L/kg
- IC50 [28]: 39000 nM
- bioavailability [29]: 69%
- IC50 [30]: 58000 nM
